Laboratory results published in ChEMBL document CHEMBL1146365, “Synthesis and biological evaluation of new N-(2-hydroxy-4(or 5)-nitro/aminophenyl)benzamides and phenylacetamides as antimicrobial agents” (2007).
Converted amounts (≈) assume the structure as drawn.

What was measured:
[1] = tested on: Bacillus subtilis; assay: Antibacterial activity against Bacillus subtilis ATCC 6633 assessed after 24 hrs by serial dilution method; format: functional; conditions: ATCC 6633, 24 h
Method in brief: (§1)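 Strains were subcultured twice on MHA at 37 °C overnight. Inoculum was diluted from McFarland 0.5 to 10^5 cfu/ml, giving 10^4 cfu/ml in wells. Solvent, medium and organism-only controls were included. Incubated 37 °C, humid chamber, 24 h, in triplicate. MIC = lowest concentration with no macroscopic growth.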

[2] = tested on: Staphylococcus aureus; assay: Antibacterial activity against Staphylococcus aureus ATCC 25923 assessed after 24 hrs by serial dilution method; format: functional; conditions: ATCC 25923, 24 h; method in brief: as §1
[3] = tested on: Escherichia coli; assay: Antibacterial activity against Escherichia coli ATCC assessed after 24 hrs by serial dilution method
[4] = tested on: Klebsiella pneumoniae; assay: Antibacterial activity against Klebsiella pneumoniae isolate assessed after 24 hrs by serial dilution method; format: functional; method in brief: as §1
[5] = tested on: Escherichia coli; assay: Antibacterial activity against Escherichia coli isolate assessed after 24 hrs by serial dilution method; format: functional; method in brief: as §1
[6] = tested on: Staphylococcus aureus; assay: Antibacterial activity against drug-resistant Staphylococcus aureus assessed after 24 hrs by serial dilution method
[7] = tested on: Bacillus subtilis; assay: Antibacterial activity against drug-resistant Bacillus subtilis assessed after 24 hrs by serial dilution method
[8] = tested on: Candida albicans; assay: Antifungal activity against Candida albicans isolate assessed after 48 hrs by serial dilution method; format: functional
Method in brief: (§2)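 Broth microdilution per CLSI M27-A in RPMI-1640 with L-glutamine, MOPS-buffered pH 7, with 2-fold compound dilutions. Yeasts were subcultured twice on SDA at 35 °C for 24–48 h. Inoculum was diluted from McFarland 0.5 to 10^4 cfu/ml, giving 10^3 cfu/ml in wells. Incubated 35 °C, humid chamber, 48 h, in triplicate. MIC = lowest concentration with no macroscopic growth.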

[9] = tested on: Pseudomonas aeruginosa; assay: Antibacterial activity against Pseudomonas aeruginosa isolate assessed after 24 hrs by serial dilution method; format: functional; method in brief: as §1
[10] = tested on: Candida albicans; assay: Antifungal activity against Candida albicans ATCC 10231 assessed after 48 hrs by serial dilution method; format: functional; conditions: ATCC 10231, 48 h; method in brief: as §2
[11] = tested on: Klebsiella pneumoniae; assay: Antibacterial activity against Klebsiella pneumoniae RSHM 574 assessed after 24 hrs by serial dilution method
[12] = tested on: Pseudomonas aeruginosa; assay: Antibacterial activity against Pseudomonas aeruginosa ATCC […] assessed after 24 hrs by serial dilution method

MIC [1] [µg/mL]	MIC [2] [µg/mL]	MIC [3] [µg/mL]	MIC [4] [µg/mL]	MIC [5] [µg/mL]	MIC [6] [µg/mL]	MIC [7] [µg/mL]	MIC [8] [µg/mL]	MIC [9] [µg/mL]	MIC [10] [µg/mL]	MIC [11] [µg/mL]	MIC [12] [µg/mL]	Compound
3.9 (≈ 11.6 µM)	7.8 (≈ 23.1 µM)	62.5 (≈ 185 µM)	125 (≈ 371 µM)	250 (≈ 742 µM)	500 (≈ 1480 µM)	1.95 (≈ 5.78 µM)	125 (≈ 371 µM)	250 (≈ 742 µM)	250 (≈ 742 µM)	125 (≈ 371 µM)	250 (≈ 742 µM)	O=C(Nc1ccc([N+](=O)[O-])cc1O)c1ccc(Br)cc1
15.6 (≈ 54.5 µM)	250 (≈ 873 µM)	125 (≈ 437 µM)	250 (≈ 873 µM)	250 (≈ 873 µM)	125 (≈ 437 µM)	62.5 (≈ 218 µM)	250 (≈ 873 µM)	250 (≈ 873 µM)	250 (≈ 873 µM)	125 (≈ 437 µM)	125 (≈ 437 µM)	Cc1ccc(CC(=O)Nc2cc([N+](=O)[O-])ccc2O)cc1
62.5 (≈ 244 µM)	250 (≈ 975 µM)	125 (≈ 488 µM)	250 (≈ 975 µM)	250 (≈ 975 µM)	62.5 (≈ 244 µM)	62.5 (≈ 244 µM)	250 (≈ 975 µM)	250 (≈ 975 µM)	125 (≈ 488 µM)	125 (≈ 488 µM)	125 (≈ 488 µM)	Cc1ccc(CC(=O)Nc2ccc(N)cc2O)cc1
7.8 (≈ 30.2 µM)	31.2 (≈ 121 µM)	125 (≈ 484 µM)	250 (≈ 968 µM)	250 (≈ 968 µM)	15.6 (≈ 60.4 µM)	62.5 (≈ 242 µM)	250 (≈ 968 µM)	250 (≈ 968 µM)	125 (≈ 484 µM)	125 (≈ 484 µM)	125 (≈ 484 µM)	O=C(Nc1cc([N+](=O)[O-])ccc1O)c1ccccc1
125 (≈ 508 µM)	62.5 (≈ 254 µM)	250 (≈ 1020 µM)	250 (≈ 1020 µM)	250 (≈ 1020 µM)	15.6 (≈ 63.4 µM)	125 (≈ 508 µM)	125 (≈ 508 µM)	250 (≈ 1020 µM)	125 (≈ 508 µM)	125 (≈ 508 µM)	125 (≈ 508 µM)	Nc1ccc(NC(=O)c2ccc(F)cc2)c(O)c1
31.2 (≈ 121 µM)	62.5 (≈ 242 µM)	125 (≈ 484 µM)	250 (≈ 968 µM)	250 (≈ 968 µM)	125 (≈ 484 µM)	31.2 (≈ 121 µM)	125 (≈ 484 µM)	250 (≈ 968 µM)	62.5 (≈ 242 µM)	125 (≈ 484 µM)	125 (≈ 484 µM)	O=C(Nc1ccc([N+](=O)[O-])cc1O)c1ccccc1
31.2 (≈ 89 µM)	250 (≈ 712 µM)	125 (≈ 356 µM)	125 (≈ 356 µM)	250 (≈ 712 µM)	125 (≈ 356 µM)	125 (≈ 356 µM)	250 (≈ 712 µM)	250 (≈ 712 µM)	250 (≈ 712 µM)	250 (≈ 712 µM)	250 (≈ 712 µM)	O=C(Cc1ccc(Br)cc1)Nc1ccc([N+](=O)[O-])cc1O
62.5 (≈ 244 µM)	15.6 (≈ 60.9 µM)	125 (≈ 488 µM)	62.5 (≈ 244 µM)	125 (≈ 488 µM)	15.6 (≈ 60.9 µM)	31.2 (≈ 122 µM)	62.5 (≈ 244 µM)	125 (≈ 488 µM)	62.5 (≈ 244 µM)	62.5 (≈ 244 µM)	62.5 (≈ 244 µM)	CCc1ccc(C(=O)Nc2cc(N)ccc2O)cc1
7.8 (≈ 24.8 µM)	7.8 (≈ 24.8 µM)	125 (≈ 398 µM)	250 (≈ 795 µM)	250 (≈ 795 µM)	1.95 (≈ 6.2 µM)	15.6 (≈ 49.6 µM)	125 (≈ 398 µM)	250 (≈ 795 µM)	250 (≈ 795 µM)	125 (≈ 398 µM)	125 (≈ 398 µM)	CC(C)(C)c1ccc(C(=O)Nc2ccc([N+](=O)[O-])cc2O)cc1
250 (≈ 873 µM)	62.5 (≈ 218 µM)	125 (≈ 437 µM)	125 (≈ 437 µM)	125 (≈ 437 µM)	125 (≈ 437 µM)	15.6 (≈ 54.5 µM)	125 (≈ 437 µM)	250 (≈ 873 µM)	125 (≈ 437 µM)	500 (≈ 1750 µM)	250 (≈ 873 µM)	CCc1ccc(C(=O)Nc2ccc([N+](=O)[O-])cc2O)cc1

Compound	MIC [1] [µg/mL]	MIC [2] [µg/mL]	MIC [3] [µg/mL]	MIC [4] [µg/mL]	MIC [5] [µg/mL]	MIC [6] [µg/mL]	MIC [7] [µg/mL]	MIC [8] [µg/mL]	MIC [9] [µg/mL]	MIC [10] [µg/mL]	MIC [11] [µg/mL]	MIC [12] [µg/mL]
CC1COc2c(N3CCN(C)CC3)c(F)cc3c(=O)c(C(=O)O)cn1c23 (stereo not drawn) [OFLOXACIN]	> 4100	> 4100	–	64 (≈ 177 µM)	32 (≈ 88.6 µM)	> 4100	32 (≈ 88.6 µM)	–	–	–	64 (≈ 177 µM)	8 (≈ 22.1 µM)
CO[C@H]1/C=C/O[C@@]2(C)Oc3c(C)c(O)c4c(O)c(c(/C=N/N5CCN(C)CC5)c(O)c4c3C2=O)NC(=O)/C(C)=C\C=C\[C@H](C)[C@H](O)[C@@H](C)[C@@H](O)[C@@H](C)[C@H](OC(C)=O)[C@@H]1C [RIFAMPIN]	–	> 4100	> 4100	256 (≈ 311 µM)	62.5 (≈ 75.9 µM)	512 (≈ 622 µM)	256 (≈ 311 µM)	–	32 (≈ 38.9 µM)	–	16 (≈ 19.4 µM)	32 (≈ 38.9 µM)
C[C@@H]1[C@H](O)[C@@H](C)/C=C/C=C/C=C/C=C/C=C/C=C/C=C/[C@H](O[C@@H]2O[C@H](C)[C@@H](O)[C@H](N)[C@@H]2O)C[C@@H]2O[C@](O)(C[C@@H](O)C[C@@H](O)[C@H](O)CC[C@@H](O)C[C@@H](O)CC(=O)O[C@H]1C)C[C@H](O)[C@H]2C(=O)O [AMPHOTERICIN B]	–	–	–	–	–	–	–	128 (≈ 139 µM)	–	–	–	–
